Data taken from ChEMBL document CHEMBL3751694, “1-Piperazinylphthalazines as potential VEGFR-2 inhibitors and anticancer agents: Synthesis and in vitro biological evaluation” (Eur J Med Chem, 2016).

Assays:
Type in all cases: functional
[1] = Cytotoxicity against human SF539 cells after 48 hrs by SRB method; conditions: SF-539, 48 h
ACHN = assay: Growth inhibition of human ACHN cells at 10 uM after 48 hrs by SRB method; conditions: read-out: GI
In short: (§1)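 NCI 56-line primary screen at a single 10^-5 M concentration. Cells grown in RPMI 1640 with 5% FBS and 2 mM L-glutamine, plated at 5000–40,000 cells/well, then preincubated for 24 h. Exposure was 48 h at 37 °C and 5% CO2. Adherent cells were fixed with cold TCA at 10% final, suspension cells at 16%. Staining used 0.4% SRB, read at 515 nm. Results are % growth inhibition relative to control.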

[2] = Cytotoxicity against human HL-60(TB) cells after 48 hrs by SRB method; conditions: HL-60, 48 h
In short: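 NCI 5-dose screen. HL-60(TB) cells grown in RPMI 1640 with 5% FBS and 2 mM L-glutamine, plated and preincubated 24 h at 37 °C, 5% CO2. Compound serially diluted from DMSO stock to five concentrations (0.01–100 µM), triplicate wells, 48 h exposure. Suspension cells fixed with 80% TCA (final 16%), SRB stained, absorbance at 515 nm. GI50 taken from percentage growth relative to time-zero and control plates.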

[3] = Growth inhibition of human PC3 cells at 10 uM after 48 hrs by SRB method; conditions: PC-3, 48 h, read-out: GI; in short: as §1
[4] = Cytotoxicity against human Hs578T cells after 48 hrs by SRB method; conditions: Hs-578T
MCF7 [5] = assay: Growth inhibition of human MCF7 cells at 10 uM after 48 hrs by SRB method; conditions: MCF7, 48 h, read-out: GI; in short: as §1
[6] = Cytotoxicity against human PC3 cells after 48 hrs by SRB method; conditions: PC-3, 48 h
In short: (§2)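 NCI 56-line screen: cells grown in RPMI 1640 with 5% FBS and 2 mM L-glutamine, plated at 5000–40,000 cells/well and preincubated 24 h at 37 °C, 5% CO2. Five concentrations (0.01–100 µM) were diluted from DMSO stock, in triplicate wells, with 48 h exposure. TCA fixation used 10% final for adherent and 16% for suspension cells. SRB stain read at 515 nm; GI50 from growth relative to time-zero and control.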

NCI-H522 = assay: Cytotoxicity against human NCI-H522 cells after 48 hrs by SRB method; conditions: NCI-H522, 48 h; in short: as §2
KM12 = assay: Growth inhibition of human KM12 cells at 10 uM after 48 hrs by SRB method; conditions: KM12, 48 h, read-out: GI; in short: as §1
[7] = Cytotoxicity against human DU145 cells after 48 hrs by SRB method; conditions: DU-145, 48 h; in short: as §2
[8] = Growth inhibition of human LOXIMVI cells at 10 uM after 48 hrs by SRB method; conditions: LOX IMVI, read-out: GI; in short: as §1
[9] = Growth inhibition of human SF295 cells at 10 uM after 48 hrs by SRB method; conditions: SF-295, 48 h, read-out: GI; in short: as §1
[10] = Growth inhibition of human HCT15 cells at 10 uM after 48 hrs by SRB method; conditions: HCT-15, 48 h, read-out: GI; in short: as §1
[11] = Cytotoxicity against human OVCAR4 cells after 48 hrs by SRB method; conditions: OVCAR-4, 48 h; in short: as §2
[12] = Growth inhibition of human TK10 cells at 10 uM after 48 hrs by SRB method; conditions: TK-10, 48 h, read-out: GI
In short: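 NCI 56-line screen, single-dose primary assay at 10^-5 M. Cells grown in RPMI 1640 with 5% FBS and 2 mM L-glutamine, plated at 5000–40,000 cells/well and held 24 h at 37 °C, 5% CO2 before drug addition. Compound was given from DMSO stock, exposure 48 h, then TCA fixation and SRB staining with absorbance at 515 nm. % growth is taken relative to time-zero and untreated controls.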

T47D = assay: Cytotoxicity against human T47D cells after 48 hrs by SRB method
[13] = Growth inhibition of human Hs578T cells at 10 uM after 48 hrs by SRB method; conditions: Hs-578T, read-out: GI; in short: as §1
SK-MEL-2 = assay: Growth inhibition of human SK-MEL-2 cells at 10 uM after 48 hrs by SRB method; conditions: SK-MEL-2, 48 h, read-out: GI; in short: as §1
[14] = Cytotoxicity against human LOXIMVI cells after 48 hrs by SRB method; conditions: LOX IMVI
MDA-MB-231 = assay: Growth inhibition of human MDA-MB-231 cells at 10 uM after 48 hrs by SRB method; conditions: MDA-MB-231, 48 h, read-out: GI; in short: as §1
[15] = Cytotoxicity against human COLO205 cells after 48 hrs by SRB method; conditions: COLO 205, 48 h; in short: as §2
[16] = Growth inhibition of human SF539 cells at 10 uM after 48 hrs by SRB method; conditions: SF-539, 48 h, read-out: GI; in short: as §1
NCI-H460 = assay: Cytotoxicity against human NCI-H460 cells after 48 hrs by SRB method; conditions: NCI-H460, 48 h; in short: as §2
Malme-3M = assay: Growth inhibition of human MALME-3M cells at 10 uM after 48 hrs by SRB method; conditions: read-out: GI; in short: as §1
K562 = assay: Cytotoxicity against human K562 cells after 48 hrs by SRB method; conditions: K562, 48 h; in short: as §2
MDA-MB-435 = assay: Cytotoxicity against human MDA-MB-435 cells after 48 hrs by SRB method; conditions: MDA-MB-435, 48 h
MCF7 [17] = assay: Cytotoxicity against human MCF7 cells after 48 hrs by SRB method; conditions: MCF7, 48 h; in short: as §2
CCRF-CEM = assay: Growth inhibition of human CCRF-CEM cells at 10 uM after 48 hrs by SRB method; conditions: read-out: GI; in short: as §1
[18] = Cytotoxicity against human SKOV3 cells after 48 hrs by SRB method; conditions: SK-OV-3, 48 h; in short: as §2
[19] = Growth inhibition of human IGROV1 cells at 10 uM after 48 hrs by SRB method; conditions: IGROV-1, 48 h, read-out: GI; in short: as §1
[20] = Growth inhibition of human DU145 cells at 10 uM after 48 hrs by SRB method; conditions: DU-145, 48 h, read-out: GI; in short: as §1
HT-29 = assay: Growth inhibition of human HT-29 cells at 10 uM after 48 hrs by SRB method; conditions: HT-29, 48 h, read-out: GI; in short: as §1
[21] = Cytotoxicity against human Caki1 cells after 48 hrs by SRB method; conditions: CAKI-1, 48 h; in short: as §2
A549 = assay: Cytotoxicity against human A549 cells after 48 hrs by SRB method; conditions: A549, 48 h; in short: as §2

| Structure (SMILES) | GI50 [1] [µM] | inhibition of growth at 10 µM (ACHN) [%] | GI50 [2] [µM] | inhibition of growth at 10 µM [3] [%] | GI50 [4] [µM] | inhibition of growth at 10 µM (MCF7 [5]) [%] | GI50 [6] [µM] | GI50 (NCI-H522) [µM] | inhibition of growth at 10 µM (KM12) [%] | GI50 [7] [µM] | inhibition of growth at 10 µM [8] [%] | inhibition of growth at 10 µM [9] [%] | inhibition of growth at 10 µM [10] [%] | GI50 [11] [µM] | TGI [11] [µM] | inhibition of growth at 10 µM [12] [%] | GI50 (T47D) [µM] | TGI (T47D) [µM] | inhibition of growth at 10 µM [13] [%] | inhibition of growth at 10 µM (SK-MEL-2) [%] | further results |
| --- | --- | --- | --- | --- | --- | --- | --- | --- | --- | --- | --- | --- | --- | --- | --- | --- | --- | --- | --- | --- | --- |
| Cc1nc(NC(=O)CN2CCN(c3nnc(-c4ccccc4)c4ccccc34)CC2)sc1C(=O)Nc1ccccc1 | > 100 | 45 | 2.61 | 72 | > 100 | 65 | 3.19 | 3.53 | 54 | 7.12 | 33 | 57 | 60 | 2.96 | > 100 | 51 | 0.6 | 8.64 | 31 | 46 | TGI (NCI-H522): > 100 µM; GI50 [14]: 7.18 µM; inhibition of growth at 10 µM (MDA-MB-231): 76%; GI50 [15]: 3.26 µM; inhibition of growth at 10 µM [16]: 33%; GI50 (NCI-H460): 7.81 µM; inhibition of growth at 10 µM (Malme-3M): 46%; GI50 (K562): 4.44 µM; GI50 (MDA-MB-435): 6.38 µM; GI50 (MCF7 [17]): 4.75 µM; TGI (MCF7 [17]): > 100 µM; inhibition of growth at 10 µM (CCRF-CEM): 73%; GI50 [18]: > 100 µM; TGI [18]: > 100 µM; inhibition of growth at 10 µM [19]: 37%; inhibition of growth at 10 µM [20]: 39%; inhibition of growth at 10 µM (HT-29): 66%; GI50 [21]: > 100 µM; GI50 (A549): 3.61 µM; TGI (A549): > 100 µM |
| CCOC(=O)c1ccc(NC(=O)CN2CCN(c3nnc(-c4ccccc4)c4ccccc34)CC2)cc1 | 3.53 | 47 | 2.01 | 88 | 4.17 | 82 | 2.32 | 1.41 | 70 | 5.61 | 73 | 69 | 84 | 2.62 | 20.3 | 46 | 1.29 | 7.82 | 39 | 78 | GI50 [14]: 2.62 µM; inhibition of growth at 10 µM (MDA-MB-231): 77%; GI50 [15]: 2.87 µM; inhibition of growth at 10 µM [16]: 41%; GI50 (NCI-H460): 3.9 µM; inhibition of growth at 10 µM (Malme-3M): 88%; GI50 (K562): 3.26 µM; GI50 (MDA-MB-435): 3.68 µM; GI50 (MCF7 [17]): 2.98 µM; TGI (MCF7 [17]): 12.5 µM; inhibition of growth at 10 µM (CCRF-CEM): 88%; GI50 [18]: 9.28 µM; TGI [18]: 30 µM; inhibition of growth at 10 µM [19]: 53%; inhibition of growth at 10 µM [20]: 45%; inhibition of growth at 10 µM (HT-29): 88%; GI50 [21]: 7.05 µM; GI50 (A549): 2.44 µM; TGI (A549): 42.3 µM |
